# Screens: PubChem, The Scripps Research Institute Molecular Screening Center
# Rows were chosen to be rich in hits. Some 2.4% of all compounds tested hit in one or more screens of this group.
# S1P4 antagonist – S1P4 receptor antagonists, primary screen, cell-based | Sphingosine 1-phosphate receptor 4 (Homo sapiens), O95977 | S1P4-expressing cells, antagonist mode, reporter read-out | inhibition, % at 4.98 µM | actives 0.26% (n = 220,000); in the data active means inhibition above about 29%
# S1P4 agonist – S1P4 receptor agonists, primary screen, cell-based; Sphingosine 1-phosphate receptor 4 (Homo sapiens), O95977; S1P4-expressing cell line, agonist reporter assay; activation, % at 4.98 µM; actives 0.35% (n = 220,000); AID 1509, 2009; in the data active means activation above about 11%
# NPY Y2 blocker – NPY-Y2 receptor antagonists, primary screen, cell-based. Neuropeptide Y receptor type 2 (Homo sapiens), P49146. NPY-Y2 expressing cells, antagonist mode. inhibition, % at 2.7 µM. actives 0.99% (n = 140,000). AID 793, 2007; in the data active means inhibition above about 17%
# NPY Y1 blocker – NPY-Y1 receptor antagonists, primary screen, cell-based. Neuropeptide Y receptor type 1 (Homo sapiens), P25929. HEK293-CNG Y1 cells, membrane potential fluorescence; NPY at EC95, then isoproterenol. inhibition, % at 3.6 µM. actives 1% (n = 200,000). AID 1040, 2008;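 active means inhibition above the campaign mean inhibition of all tested compounds plus 3 SD, cut at about 20% in these data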
# Target sequence (P25929 whole entry, looked up): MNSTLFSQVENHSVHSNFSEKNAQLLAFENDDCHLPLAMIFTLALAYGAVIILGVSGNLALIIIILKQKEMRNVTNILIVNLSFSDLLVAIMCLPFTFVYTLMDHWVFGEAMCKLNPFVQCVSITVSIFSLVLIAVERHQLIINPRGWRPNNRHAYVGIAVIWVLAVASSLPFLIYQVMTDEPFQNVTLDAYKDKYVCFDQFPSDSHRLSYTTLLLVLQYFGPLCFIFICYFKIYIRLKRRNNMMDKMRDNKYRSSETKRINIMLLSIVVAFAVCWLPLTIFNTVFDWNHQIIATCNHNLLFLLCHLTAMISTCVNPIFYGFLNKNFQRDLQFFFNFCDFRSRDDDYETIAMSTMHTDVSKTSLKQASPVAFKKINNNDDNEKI
#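 System: HEK293 cells with Y1 receptor plus CNG channel / Probe or stimulus: NPY 25 nM then isoproterenol 1 µM plus Ro 20-1724 25 µM / Compound: one concentration, 3.6 µM, in 0.4% DMSO / Schedule: compound incubation 1 h at room temperature, readout 45 min post-stimulation / Measured by: membrane potential fluorescence / Read-out: % inhibition of NPY effect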
# NPY1 pot ag – NPY-Y1 receptor potentiators or agonists, primary screen, cell-based; actives 0.37% (n = 220,000); NPY-Y1 expressing cells, potentiator/agonist activation; AID 1304, 2008; Neuropeptide Y receptor type 1 (Homo sapiens), P25929; activation, % at 3.6 µM; in the data active means activation above about 33%, passing the limit was not always enough;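 further: cells stimulated with NPY at EC10 then isoproterenol at EC100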
# NPY2 pot ag – NPY-Y2 potentiators or agonists, primary screen, cell-based. Neuropeptide Y receptor type 2 (Homo sapiens), P49146. cells expressing NPY-Y2, potentiator/agonist read-out. activation, % at 3.6 µM. actives 0.45% (n = 220,000); in the data active means activation above about 27%;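 further: cells stimulated with NPY near EC25 plus isoproterenol at EC100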
# S1P4 antag cf – S1P4 receptor antagonists, human, confirmation, cell-based; shares compounds with S1P4 antagonist; S1P4-expressing cell line, antagonist mode, reporter read-out; inhibition, % at 4.98 µM; actives 71% (n = 520); AID 1524, 2009; in the data active means inhibition above about 30%
# S1P1 antagonist – S1P1 receptor antagonists, human, counter-screen for S1P4 antagonist project, cell-based | shares compounds with S1P4 antagonist | cell-based S1P1 antagonist counterscreen, inhibition | inhibition, % at 4.98 µM | actives 37% (n = 520) | AID 1564, 2009; in the data active means inhibition above about 40%;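 further: receptor stimulated with S1P near its EC80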
# Numbers stand for hits; 0 = inactive; - = not tested or not shown.
SMILES,S1P4 antagonist,S1P4 agonist,NPY Y2 blocker,NPY Y1 blocker,NPY1 pot ag,NPY2 pot ag,S1P4 antag cf,S1P1 antagonist
O=C(NC(=S)N(CCO)Cc1ccccc1)c1cc(Br)ccc1Cl,0,0,-,0,0,0,-,-
Cc1ccc(S(=O)(=O)CCSc2n[nH]c(=O)n2-c2ccc3c(c2)OCCO3)cc1,0,0,-,-,0,0,-,-
CC1(C)[C@H]2CC[C@]1(C)[C@@H](OC(=O)C[N+]1(C)CCOCC1)C2,0,0,-,-,0,0,-,-
c1ccc(CNc2nc(N3CCN(Cc4ccccc4)CC3)nc3ccccc23)cc1,0,0,-,-,0,0,-,-
CCOC(=O)COc1ccccc1/C=C\[N+](=O)[O-],33,0,0,0,0,0,114,72
c1ccc(OCCSc2nc3ccccc3[nH]2)cc1,0,0,0,0,0,0,-,-
CCOC(=O)CCS(=O)(=O)c1nc(-c2ccccc2)cc(C(F)(F)F)n1,84,0,0,0,0,0,114,52
COc1ccc(-c2csc(NC3OC(=O)c4c3ccc(OC)c4OC)n2)cc1OC (centres undefined),32.3,0,-,-,0,0,57.6,43.5
O=C(C(Cc1ccccc1)n1cccc1)N1CCN(c2ccccc2)CC1 (centres undefined),0,0,0,0,0,0,-,-
Cc1ccc(-n2nnnc2C(Cl)c2nnnn2-c2ccc(C)cc2)cc1,47,0,0,0,0,0,74,0
COC(=O)c1cc(=O)n(Cc2ccco2)c(=Nc2ccc(F)c(Cl)c2)s1,34.0,0,0,0,0,0,102.4,60.2
O=[N+]([O-])c1ccc(Cl)c(C2Nc3cccc4cccc(c34)N2)c1,58.6,0,0,0,0,0,0,0
COC(=O)C1CC(c2ccc(Cl)cc2)=NO1 (centres undefined),0,0,-,0,0,0,-,-
COc1ccc2c(c1OC)C(=O)OC2Nc1nc(-c2ccc([N+](=O)[O-])cc2)cs1 (centres undefined),0,0,-,-,0,0,-,-
COc1cccc(CNC(=O)Cn2ncc3c(=O)oc4ccccc4c32)c1,0,0,-,-,0,0,-,-
Nc1cc(-c2cccc(Br)c2)nn1Cc1ccccc1,0,0,0,0,0,0,-,-
O=C(O)CCNC(=S)Nc1cccc(F)c1,0,0,-,-,0,0,-,-
CN1Cc2c(N3CCOCC3)nc3sc(C(=O)c4ccc(Br)cc4)c(N)c3c2CC1(C)C,43.1,0,-,-,0,0,56.6,58.5
COc1cc(-c2nc3n(n2)C(c2ccncc2)C(C(N)=O)=C(C)N3)cc(OC)c1OC (centres undefined),65.9,0,0,0,0,0,0,0
Cc1ccc2nc(N(CCCN(C)C)C(=O)CCc3ccccc3)sc2c1,0,0,0,0,0,0,-,-
C#CCOc1ccc(C2C3=C(COC3=O)Nc3cc4c(cc32)OCO4)cc1OC (centres undefined),38.3,0,-,0,0,0,39.4,79.8
O=C(Nc1ccccc1)C1CCCN(C(=O)c2ccc(Cl)cc2)C1 (centres undefined),0,0,-,0,0,0,-,-
Cc1cccc(-c2noc(CCC(=O)NCc3ccccc3)n2)c1,0,0,0,0,0,0,-,-
CC1N(C)c2cc(NC(=O)c3ccco3)ccc2C1(C)C (centres undefined),0,0,0,0,0,0,-,-
Cc1cc(Cl)n2c(nc3ccccc32)c1C#N,44,0,-,0,0,0,108,69
SMILES,S1P4 antagonist,S1P4 agonist,NPY Y2 blocker,NPY Y1 blocker,NPY1 pot ag,NPY2 pot ag,S1P4 antag cf,S1P1 antagonist
COc1cccc(-n2nc(C#N)c(Cl)cc2=O)c1,93.7,0,-,0,0,0,104.1,0
CS(=O)(=O)c1nc(-c2cccs2)cc(C(F)(F)F)n1,39.4,0,0,0,0,0,118.5,40.8
CCOc1ccc(-c2csc(NNC3=NCCCCC3)n2)cc1,0,0,-,0,0,0,-,-
CC(C)(C)OC(=O)N[C@@H](Cc1ccccc1)c1nnc(S(=O)(=O)Cc2cccc(F)c2)o1,78.4,0,0,0,0,0,93.7,0
CCCCN(C)CC(O)Cn1cc(/C=C/C(=O)c2cccs2)c2ccccc21 (centres undefined),47.2,0,0,0,0,0,61.2,87.6
CCc1ccc(OCC(=O)NC(NC(=S)Nc2ccc(Cl)cc2)C(Cl)(Cl)Cl)cc1 (centres undefined),41.5,0,0,0,0,0,0,0
Cc1cccnc1NC(=O)Nc1cccc(C(F)(F)F)c1,0,0,0,0,0,0,-,-
O=[N+]([O-])c1cc(C(F)(F)F)ccc1NCCCCNS(=O)(=O)c1ccc(Cl)cc1,0,0,0,0,0,0,-,-
Cc1ccccc1CS(=O)(=O)c1nnc([C@H](CC(C)C)NC(=O)OC(C)(C)C)o1,86.0,0,0,0,0,0,113.3,0
CC(C)(C)c1ccc(/C=N/OCC(=O)NCc2ccc(F)cc2)cc1,0,0,0,0,0,0,-,-
COc1ccc(/C=N/Nc2nn3cnnc3c3ccccc23)cc1,30,0,-,-,0,0,0,0
COCCNc1nnnc2c1sc1nc(N3CCOCC3)c3c(c12)CCCC3,0,0,-,0,0,0,-,-
COc1cc(SC)ccc1C(=O)Nc1c(C)cccc1C,81,0,-,0,0,0,85,0
COC(=O)c1cc(=O)n(-c2ccc(F)cc2)c(=Nc2ccc(F)cc2)s1,29,0,0,0,0,0,100,76
CCOC(=O)C1CCN(c2ncnc3c2[nH]c2cccc(OC)c23)CC1,56,0,0,0,0,0,0,0
O=C(NCc1ccco1)c1ccccc1-c1nc(-c2ccccc2)no1,30,0,0,0,0,0,0,0
Cc1cccc(N2CCN(C(=O)c3ccoc3C)CC2)c1C,0,0,0,0,0,0,-,-
Cc1cc(NC(=O)CCCS(=O)(=O)c2nc(-c3cccs3)cc(C(F)(F)F)n2)no1,39.9,0,0,0,0,0,110.8,44.8
COc1ccc(-n2ncc(Cl)c(Cl)c2=O)cc1,95,0,-,0,0,0,118,57
CCCN1C(=O)S/C(=C/c2ccc(N3CCOCC3)o2)C1=O,33.1,0,-,-,0,0,0,0
CC(=O)N(CCC(c1ccco1)C(C)C)Cc1ccc(OC(C)C)cc1 (centres undefined),0,0,-,-,0,0,-,-
O=[N+]([O-])c1cccc(N2Cc3ccccc3C2)c1,0,0,-,0,0,0,-,-
O=C1C(Nc2ccc(O)cc2)=C/C(=N/S(=O)(=O)c2cccs2)c2ccccc21,86,0,-,0,70,68,109,94
Cc1ccc(Nc2cc(C)nn2-c2nc(C)cc(=O)[nH]2)cc1,92.2,0,0,0,0,0,114.1,94.7
